# Measured values published in PMC11544174 (Acta Pharmaceutica Sinica. B, 2024).
# Columns and labels:
# [1] = cytotoxicity; type: cell-based; settings: human, HEp-2 cells
# Method in brief: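 HEp-2 cells were grown in DMEM with 10% FBS. Test compounds were held as 50 mmol/L DMSO stocks at −20 °C and diluted into culture medium to final concentrations. Ribavirin served as positive control.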
# [2] = tested on: respiratory syncytial virus (RSV); test: cytopathic effect; type: cell-based, strain A2; settings: human respiratory syncytial virus, HEp-2, read-out: IC50 ± SD (50% inhibition concentration), anti-RSV activity
# Method in brief: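 Host cells were HEp-2 in DMEM with 10% FBS. RSV A2 stock was propagated in HEp-2 and titred by plaque assay. Test compounds were held as 50 mmol/L DMSO stocks at −20 °C and diluted into medium to final concentrations. Ribavirin served as positive control.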
structure (smiles),measurement,setting,value
NC(=O)c1ncn([C@@H]2O[C@H](CO)[C@@H](O)[C@H]2O)n1 [Ribavirin],CC50,[1],> 50 µM
same,IC50,[2],15 ± 1 µM
